# Screens (PubChem)
# IMP-1 inh: IMP-1 metallo-beta-lactamase inhibitors, primary screen, biochemical, epi-absorbance readout, Pseudomonas aeruginosa enzyme. metallo-beta-lactamase IMP-1 (Pseudomonas aeruginosa). purified IMP-1, nitrocefin hydrolysis, epi-absorbance fluorescence. inhibition, % at 5.6 µM. 290,000 tested, 0.45% active. AID 1556, 2009;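 active means inhibition above the mean plus 3 SD of all compounds in the same screening run, cut at about 4.5% in these data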;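 further: 0% = IMP-1 with DMSO and 100% = DMSO wells lacking enzyme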
#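 Assay system: purified recombinant IMP-1 beta-lactamase. Input: IMP-1 0.2 nM before substrate addition. Buffer or medium: Zinc- and detergent-supplemented HEPES buffer, pH 7.1. Schedule: 25 °C, 15 min preincubation, 25 min reaction. Signal: Epi-absorbance fluorescence, 480 nm excitation, 530 nm emission. Evaluation: percent inhibition from optical density relative to buffer-blank wells.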
# PglD inh: C. jejuni PglD acetyltransferase inhibitors, primary screen, biochemical, DTNB colorimetric, single point; UDP-N-acetylbacillosamine N-acetyltransferase PglD (Campylobacter jejuni); purified PglD enzyme, DTNB colorimetric CoA detection; inhibition, % at 12.5 µM; 360,000 tested, 0.098% active; in the data active means inhibition above about 16%, passing the limit was not always enough
# PvdQ inh: P. aeruginosa PvdQ acylase inhibitors, primary screen, biochemical, fluorescence, plate reader and imaging, single point; purified PvdQ acylase; inhibition, % at 10 µM; 340,000 tested, 0.063% active; in the data active means inhibition above about 30%, passing the limit was not always enough;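 further: 0% = vehicle neutral wells and 100% = reference inhibitor wells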
# VIM-2 inh: VIM-2 metallo-beta-lactamase inhibitors, primary screen, biochemical, epi-absorbance readout, Pseudomonas aeruginosa enzyme. purified VIM-2, nitrocefin hydrolysis, epi-absorbance fluorescence. inhibition, % at 5.6 µM. 290,000 tested, 0.89% active;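 active means inhibition above the mean of all tested compounds plus 3 SD, cutoff set per screening run, cut at about 7.5% in these data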;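 further: red hydrolysis product quenches plate fluorescence so inhibitors raise well fluorescence; 0% = enzyme with DMSO and 100% = DMSO without enzyme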
# PDI inh: inhibitors of human PDI, primary screen, biochemical, turbidity, single point, plate reader; Protein disulfide-isomerase (Homo sapiens), P07237; PDI insulin aggregation turbidity, A650, 90 min; inhibition, % at 10 µM; 350,000 tested, 0.052% active; AID 588391, 2011;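 active means mean inhibition across replicates of 30% or more, whatever share of single replicates reach that level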
# Target sequence (P07237 whole entry, looked up): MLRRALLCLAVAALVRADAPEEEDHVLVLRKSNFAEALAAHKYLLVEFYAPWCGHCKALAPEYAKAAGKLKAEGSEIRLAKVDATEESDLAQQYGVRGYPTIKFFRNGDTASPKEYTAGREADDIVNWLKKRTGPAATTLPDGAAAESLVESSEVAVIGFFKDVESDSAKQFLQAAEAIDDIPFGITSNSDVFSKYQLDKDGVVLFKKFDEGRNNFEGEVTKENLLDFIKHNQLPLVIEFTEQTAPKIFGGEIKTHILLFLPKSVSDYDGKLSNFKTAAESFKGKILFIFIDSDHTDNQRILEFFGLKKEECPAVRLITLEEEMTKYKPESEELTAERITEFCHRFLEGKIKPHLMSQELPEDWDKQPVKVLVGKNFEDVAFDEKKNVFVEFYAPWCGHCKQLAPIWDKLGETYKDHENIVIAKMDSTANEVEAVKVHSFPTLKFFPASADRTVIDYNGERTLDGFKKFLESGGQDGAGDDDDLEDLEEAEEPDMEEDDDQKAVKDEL
# ERp5 inh: inhibitors of ERp5-driven insulin aggregation, primary screen, biochemical, turbidity, absorbance 650 nm, single point | Protein disulfide-isomerase A6 (Homo sapiens), Q15084 | 90 min | inhibition, % at 9.99 µM | 350,000 tested, 0.05% active;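 active means mean replicate inhibition above about 25%, with every replicate also reaching it, limit read from the data, passing the limit was not always enough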
# * marks the source's active call; other numbers are inactive results; . = no result given. Shown are actives, neighbours in structure and some others; about 1% of the full set was active somewhere.
SMILES,IMP-1 inh,PglD inh,PvdQ inh,VIM-2 inh,PDI inh,ERp5 inh
COc1ccc(F)cc1C(=O)C1CCCN(C(=O)Cc2c(C)noc2C)C1 (stereo unspecified),-1,-3,-11,8.3*,-1,-1
Cc1ncc([N+](=O)[O-])n1CCOC(=O)Nc1ccc([N+](=O)[O-])cc1,0,.,-12,-2,0,-1
CCCNC(=O)N(C)C[C@H]1Oc2ncc(-c3cccc(C#N)c3)cc2C(=O)N([C@H](C)CO)C[C@@H]1C,.,2,.,.,.,2
COc1ccc2nc(C)cc(Nc3ccc(C(=O)O)cc3)c2c1,-1,-4,-7,3,0,1
Cc1nc2ccccc2nc1N/N=C/c1ccc(O)cc1,-1,.,6,7.8*,6,9
COc1ccc(Nc2cc(C)c3c(O)cccc3n2)cc1,-1,2,-11,8.8*,0,-6
N#Cc1cccc2c1-c1ccccc1/C2=N/NC(N)=O,-4,-2,-7,10*,1,.
Cc1cc(C)n2c(Nc3ccc4c(c3)OCCO4)c(-c3ccccn3)nc2n1,.,.,.,.,.,0
Cc1cc(Nc2cccc(Cl)c2)c2ccccc2n1,-3,0,2,0,-1,1
CC(=O)c1ccc(Nc2cc(C)nc3c(C)cc(C)cc23)cc1,-3,.,-7,8.0*,-2,1
Cc1ccc(Nc2cc(C)nc3ccc(C)cc23)cc1,3,3,5,10.0*,-1,-1
O=C(NCCCn1ccnc1)C(=O)NCC1OCCCN1S(=O)(=O)c1ccccc1 (stereo unspecified),10*,-2,5,-1,4,.
CCOc1ccc(Nc2cc(C)nc3ccc(C)cc23)cc1,.,.,-7,.,4,1
O=C(Nc1ccc2c(c1)[C@H]1C[C@@H](CC(=O)N3CCCCC3)O[C@@H](CO)[C@H]1O2)C1CCC1,.,0,.,.,.,3
Cc1ccc(-n2cc(C(=O)c3cc(Cl)ccc3O)cc(C#N)c2=O)cc1,-4,-6,-3,-1,2,.
Cc1ccc(NC(=O)CN(C)C(=O)CCC(=O)c2cccs2)cc1,8.9*,.,-13,-2,-10,.
C[C@H]1CN([C@@H](C)CO)C(=O)Cc2cc(NS(C)(=O)=O)ccc2O[C@H]1CN(C)Cc1ccccc1,.,4,.,.,.,3
O=C(C1=C[C@@H](c2ccc(Br)cc2)C[C@@H](OCCCCO)O1)N1CCCCCCC1,.,.,.,.,.,3
CC=Cc1ccc2n(c1=O)C[C@@H]1[C@@H](CO)[C@H](C(=O)NCCC)[C@H]2N1C(=O)c1ccncc1 (mixture of isomers),.,.,.,.,.,4
CCN(C(=O)c1cc2c(=O)n3ccccc3nc2s1)C1CCCCC1,-4,1,-16,3,-3,-1
O=C(O)C1C2C=CC(C2)C1C(=O)NCCCN1CCCC1=O (stereo unspecified),12*,1,5,1,-3,7
Cc1c(C)c2ccc(OCC(=O)N(C)C)c(C)c2oc1=O,-5,9,-12,4,-2,.
O=C(C[C@H]1CC[C@@H]2[C@H](COC[C@H](O)CN2C(=O)Nc2ccc(F)cc2)O1)NC1Cc2ccccc2C1,.,1,.,.,.,-2
COc1ccc(C(=O)C2CCCN(C(=O)Cc3c(C)noc3C)C2)cc1OC (stereo unspecified),-3,.,-9,-1,-3,-7
O=C(Nc1ccc2c(c1)[C@H]1C[C@H](CC(=O)N3CCCCC3)O[C@H](CO)[C@H]1O2)c1ccc2c(c1)OCO2,.,1,.,.,.,3
SMILES,IMP-1 inh,PglD inh,PvdQ inh,VIM-2 inh,PDI inh,ERp5 inh
Cc1cc(SCC(=O)Nc2c(C)n(C)n(-c3ccccc3)c2=O)n2c(nc3ccccc32)c1C#N,-1,.,.,22*,.,.
COCC(=O)N1C[C@H](C)[C@H](OC)CN(C)C(=O)c2ccc(NC(=O)c3ccc(OC)cc3)cc2OC[C@@H]1C,.,-1,.,.,.,-10
Cc1ccc2nc3n(c(=O)c2c1)-c1ncccc1C(=O)NC3Cc1ccc(O)cc1 (stereo unspecified),.,-1,.,.,37*,-6
COc1ccc2c3c(n(C)c2c1)[C@H](CO)N(C)CC31CCN(S(=O)(=O)c2cccc(F)c2)CC1,.,.,.,.,.,-4
CCOc1ccc(C(=O)Nc2ccc(N3CCN(C)CC3)cc2)cc1,-2,4,-10,11*,5,0
O=C/C=C/c1coc2ccc3ccccc3c2c1=O,-2,.,.,-2,.,-2
CO[C@H]1CC[C@@H]2CCOc3ccc(C#N)cc3C(=O)N(C)C[C@@H](OC)[C@H](C)C(=O)N(C)C[C@H]1O2,.,2,.,.,.,0
Cc1ccc(/C=C2/SC(=O)NC2=S)o1,5.3*,-3,-1,4,6,.
CCCCn1c2c(c(=N)c3c1CCC3)CCC2,4.8*,1,0,-8,-1,.
CCN(C(=O)c1cc2c(=O)n3cccc(C)c3nc2s1)C1CCCCC1,-2,-3,-13,9.0*,-1,-4
O=C(CSc1ccccc1Cl)NC1CCCc2ccccc21 (stereo unspecified),0,.,4,-3,1,.
C[C@@H]1CN([C@@H](C)CO)C(=O)c2cc(NC(=O)Nc3cccc4ccccc34)ccc2O[C@@H](C)CCCCO[C@H]1CN(C)S(=O)(=O)c1cccs1,.,4,.,.,.,.
Cc1ccc(/C=C2/SC(=S)N(C3CCCCC3)C2=O)o1,0,0,8,-4,4,-15
COc1ccccc1NC1=C(NC(C)=O)C(=O)c2ccccc2C1=O,-4,.,-8,-2,-1,-2
Cc1ccc(O)c(C(=O)c2cc(C#N)c(=O)n(Cc3ccccc3)c2)c1,-3,.,3,-1,-1,-1
COc1ccccc1N1CCN(C(=O)c2cc3c(=O)n4cccc(C)c4nc3s2)CC1,0,-4,5,10*,14,-1
Cc1cccn2c(=O)c3cc(C(=O)N4CC(C)CC(C)C4)sc3nc12 (stereo unspecified),-2,-2,3,12*,8,-1
COC(=O)c1ccc2nc(C)cc(Nc3ccc(N(C)C)cc3)c2c1,-5,-4,-4,8.3*,-7,1
CNC(=O)C[C@H]1CC[C@@H]2[C@@H](COc3ccc(NC(=O)C4CCCCC4)cc3C(=O)N2C)O1,.,0,.,.,.,.
CCN1CCN(c2ccc(NC(=O)c3ccc4c(c3)OCO4)cc2)CC1,-5,3,7,9.3*,-7,.
CC(C)CCNC(=O)NC(=O)COc1ccccc1C#N,5.4*,1,5,-1,-1,.
COc1ccc(CCNC(=O)c2cc3c(=O)n4cccc(C)c4nc3s2)cc1OC,0,-2,-15,10*,-3,2
